The nature of data set [1]: Cytotoxicity against mouse macrophages assessed as cell death at 30 uM after 24 hrs by MTT colorimetric assay. In kind it is cell-based. The conditions noted are these: macrophage. An outline of the steps:
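Mouse peritoneal macrophages were seeded at 2×10^5 cells/well and allowed to adhere. Medium was then replaced with compound-containing medium and cells were incubated 24 h at 37 °C in humidified 5% CO2. Controls received medium plus DMSO. Viability was read by MTT. % cell death = (control viability − treated viability)/control viability. Values are means ± SD.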

Data set [2] in a line: Partition coefficient, log p of the compound. The data set is classed as physicochemical. The following applies: octanol/water.
In data set [3] the test system is Leishmania major. As to the kind of experiment: Antileishmanial activity against Leishmania major MRHO/IR/75/ER promastigotes by MTT assay. The data set is classed as functional, organism-based. An outline of the steps:
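L. major MRHO/IR/75/ER promastigotes from early log phase, 2×10^6/mL, in phenol red free RPMI 1640 with 10% FBS, 2 mM glutamine, pH ~7.2 and antibiotics. Exposed to serial drug dilutions for 24 h at 25 °C. MTT (0.5 mg/mL) added for 4 h at 37 °C, pellet dissolved in DMSO, A492 read. Two or more independent experiments in triplicate; IC50 by linear regression, means ± SD.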
For orientation: Tetrazolium dyes change colour on reduction, which living cells bring about.

Data set [4] can be described thus: Cytotoxicity against mouse macrophages assessed as cell death at 23.78 uM after 24 hrs by MTT colorimetric assay. The data set is classed as cell-based. The following applies: macrophage.
Data set [5] in a line: Cytotoxicity against mouse macrophages assessed as cell death at 13.11 uM after 24 hrs by MTT colorimetric assay. The data set is classed as cell-based. The following applies: macrophage.
Data set [6] concerns Leishmania major. As to the kind of experiment: Antileishmanial activity against Leishmania major amastigotes assessed as decrease in infectivity in mouse macrophages after 24 hrs. The data set is classed as functional, organism-based.
Data set [7] deals with Leishmania major. As to the kind of experiment: Antileishmanial activity against Leishmania major amastigotes in mouse macrophages assessed as decrease in infectivity index after 24 hrs. The data set is classed as functional, organism-based.
Data set [8] relates to Leishmania major. Briefly: Antileishmanial activity against Leishmania major MRHO/IR/75/ER amastigotes by Giemsa staining.
Data set [9] in a line: Cytotoxicity against mouse macrophages assessed as cell death at 25 uM after 24 hrs by MTT colorimetric assay. The data set is classed as cell-based. The following applies: macrophage.
Data set [10] in a line: Cytotoxicity against mouse macrophages assessed as cell death at 13.19 uM after 24 hrs by MTT colorimetric assay. The following applies: macrophage. In kind it is cell-based.
Data set [11] is described as follows: Cytotoxicity against mouse macrophages assessed as cell death at 26.22 uM after 24 hrs by MTT colorimetric assay. In kind it is cell-based. The following applies: macrophage.
The nature of data set [12]: Cytotoxicity against mouse macrophages assessed as cell death at 34.44 uM after 24 hrs by MTT colorimetric assay. In kind it is cell-based. The conditions noted are these: macrophage.
Data set [13] can be described thus: Cytotoxicity against mouse macrophages assessed as cell death at 24.69 uM after 24 hrs by MTT colorimetric assay. In kind it is cell-based. The following applies: macrophage.
Data set [14] can be described thus: Cytotoxicity against mouse macrophages assessed as cell death at 11.69 uM after 24 hrs by MTT colorimetric assay. The data set is classed as cell-based. The conditions noted are these: macrophage.
The nature of data set [15]: Cytotoxicity against mouse macrophages assessed as cell death at >50 uM after 24 hrs by MTT colorimetric assay. In kind it is cell-based. The following applies: macrophage.
Data set [16] is described as follows: Cytotoxicity against mouse macrophages assessed as cell death at 28.26 uM after 24 hrs by MTT colorimetric assay. The data set is classed as cell-based. The following applies: macrophage.
A short description of data set [17]: Cytotoxicity against mouse macrophages assessed as cell death at 11.75 uM after 24 hrs by MTT colorimetric assay. In kind it is cell-based. The following applies: macrophage.
Data set [18] is described as follows: Cytotoxicity against mouse macrophages assessed as cell death at 10.73 uM after 24 hrs by MTT colorimetric assay. The data set is classed as cell-based. The conditions noted are these: macrophage.
Data set [19] in a line: Cytotoxicity against mouse macrophages assessed as cell death at 24.11 uM after 24 hrs by MTT colorimetric assay. The conditions noted are these: macrophage. In kind it is cell-based.
Data set [20] is described as follows: Cytotoxicity against mouse macrophages assessed as cell death at 19.18 uM after 24 hrs by MTT colorimetric assay. The data set is classed as cell-based. The following applies: macrophage.

Data on 15 compounds can be found in ChEMBL document CHEMBL1149868, “Synthesis and in vitro anti-leishmanial activity of 1-[5-(5-nitrofuran-2-yl)-1,3,4-thiadiazol-2-yl]- and 1-[5-(5-nitrothiophen-2-yl)-1,3,4-thiadiazol-2-yl]-4-aroylpiperazines” (Bioorg Med Chem, 2008).

Calls of active or inactive are those of the source. The rule behind the calls is not given here. A value given as a limit tells only on which side of the number the result lay.

In the case of MEGLUMINE ANTIMONATE, the Activity in [1] was determined as 40.4%.
`O=C(c1ccc(Cl)s1)N1CCN(c2nnc(-c3ccc([N+](=O)[O-])s3)s2)CC1`: the logP (as a rule, a log measure of how a compound divides between an organic and an aqueous phase) in [2] stood at 2.27. Moreover, it took 23.8 µM to reach half-maximal inhibition in [3] (IC50). Besides, in [4], the Activity is 9.8%.
In turn, `O=C(c1ccc(Br)s1)N1CCN(c2nnc(-c3ccc([N+](=O)[O-])o3)s2)CC1` came in with a logP in data set [2] of 2.22. Moreover, the IC50 (commonly the concentration needed to halve the response being measured) in data set [3] is 13.1 µM. For the same compound, the Activity in [5] is given as 7.7%. Besides, the result in data set [6], in data set [7] and in [8] was Active.
The compound `O=C(c1ccccc1)N1CCN(c2nnc(-c3ccc([N+](=O)[O-])s3)s2)CC1` registered a logP in data set [2] of 2.52. This compound returned an IC50 in data set [3] of 25 µM. For the same compound, in data set [9], the Activity was 8.9%.
In data set [2], `O=C(c1cccc(Cl)c1)N1CCN(c2nnc(-c3ccc([N+](=O)[O-])o3)s2)CC1` showed a logP of 1.95. The compound further displayed a half-inhibitory concentration (IC50) in [3] of 13.2 µM. Also, the outcome in data set [6], in data set [7] and in data set [8] was Active. Also, in data set [10], the Activity was 9.7%.
For the compound `O=C(c1ccc(Cl)cc1)N1CCN(c2nnc(-c3ccc([N+](=O)[O-])o3)s2)CC1`, the Activity in data set [11] came to 9.7%. The logP in [2] amounted to 1.95. Besides, half-maximal inhibition in data set [3] (IC50) was put at 26.2 µM.
Turning to `O=C(c1ccccc1Cl)N1CCN(c2nnc(-c3ccc([N+](=O)[O-])s3)s2)CC1`, the Activity in data set [12] was 6.1%. Further, the logP in data set [2] was determined as 2.29. In addition, the midpoint of inhibition in data set [3], the IC50, lay at 34.4 µM.
In data set [2], `O=C(c1ccc(Br)s1)N1CCN(c2nnc(-c3ccc([N+](=O)[O-])s3)s2)CC1` gave a logP of 2.57. For the same compound, the IC50 in data set [3] worked out at 24.7 µM. For the same compound, the Activity in data set [13] worked out at 9.2%.
On to `O=C(c1ccccc1)N1CCN(c2nnc(-c3ccc([N+](=O)[O-])o3)s2)CC1`, for which the Activity in data set [14] amounted to 7.1%. In [2], the logP is 2.17. Moreover, inhibition in data set [3] was half-maximal at 11.7 µM (IC50). The result in [6], in data set [7] and in [8] was Active.
In [2], `O=C(c1cccc(Cl)c1)N1CCN(c2nnc(-c3ccc([N+](=O)[O-])s3)s2)CC1` returned a log partition coefficient (logP) of 2.29. In [3], the IC50 is over 50 µM. For the same compound, the Activity in data set [15] amounted to 5.5%.
`O=C(c1cccs1)N1CCN(c2nnc(-c3ccc([N+](=O)[O-])s3)s2)CC1` showed a logP in data set [2] of 1.13. The midpoint of inhibition in [3], the IC50, lay at 28.3 µM. Besides, the Activity in [16] was 8.7%.
The compound `O=C(c1ccc(Cl)s1)N1CCN(c2nnc(-c3ccc([N+](=O)[O-])o3)s2)CC1` displayed a logP in data set [2] of 1.92. Further, it took 11.8 µM to reach half-maximal inhibition in [3] (IC50). The result in data set [6], in [7] and in data set [8] was Active. Also, in data set [17], the Activity is reported as 7.6%.
As to `O=C(c1ccccc1Cl)N1CCN(c2nnc(-c3ccc([N+](=O)[O-])o3)s2)CC1`, in [18], the Activity was 8.7%. Also, the logP in data set [2] came out at 1.95. The IC50 in data set [3] was 10.7 µM. Further, the result in data set [6], in [7] and in data set [8] was Active.
Take `O=C(c1ccc(Cl)cc1)N1CCN(c2nnc(-c3ccc([N+](=O)[O-])s3)s2)CC1`: in [2], the logP stood at 2.29. In addition, half-maximal inhibition in data set [3] (IC50) was put at 24.1 µM. For the same compound, the Activity in [19] came to 7.2%.
In [2], `O=C(c1cccs1)N1CCN(c2nnc(-c3ccc([N+](=O)[O-])o3)s2)CC1` came in with a logP of 0.78. This compound returned a concentration for half-maximal inhibition (IC50) in data set [3] of 19.2 µM. Further, the Activity in [20] is recorded as 2.4%.
